Converted amounts (≈) assume the structure as drawn.
What was measured:
Type in all cases: functional
Pseudomonas aeruginosa [1] = test: Antibacterial activity against Pseudomonas aeruginosa P332 assessed as mutant prevention concentration after overnight incubation
Escherichia coli [2] = test: Antibacterial activity against beta-lactamase-negative Escherichia coli E346 assessed as mutant prevention concentration after overnight incubation
Klebsiella pneumoniae [3] = test: Antibacterial activity against beta-lactamase-negative Klebsiella pneumoniae E361 assessed as mutant prevention concentration after overnight incubation
Escherichia coli [4] = test: Antibacterial activity against beta-lactamase-negative Escherichia coli E350 […] by agar dilution method
Escherichia coli [5] = test: Antibacterial activity against beta-lactamase-positive ESBL-negative Escherichia coli E484 incubated up to 7 days by agar dilution method; conditions: E484, 168 h
Acinetobacter baumannii [6] = test: Antibacterial activity against Acinetobacter baumannii A851 assessed as mutant prevention concentration after overnight incubation
Pseudomonas aeruginosa [7] = test: Antibacterial activity against Pseudomonas aeruginosa P327 assessed as mutant prevention concentration after overnight incubation
Escherichia coli [8] = test: Antibacterial activity against beta-lactamase-positive ESBL-positive Escherichia coli E450 assessed as mutant prevention concentration after overnight incubation
In short: (§1)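 Overnight growth on blood trypticase soy agar (35°C, air) was resuspended in 0.9% saline and counted on drug-free Mueller-Hinton agar. […] Colonies were retested by agar dilution to confirm mutants. MPC was the lowest concentration preventing resistant-mutant growth.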

Klebsiella pneumoniae [9] = test: Antibacterial activity against beta-lactamase-positive ESBL-negative Klebsiella pneumoniae E511 assessed as mutant prevention concentration after overnight incubation; in short: as §1
Escherichia coli [10] = test: Antibacterial activity against beta-lactamase-positive ESBL-positive Escherichia coli E458 incubated up to 7 days by agar dilution method; conditions: E458, 168 h
In short: (§2)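 MIC by CLSI agar dilution, with quality-control strains in each run. Beta-lactamase status was set by 30 μg cefazolin Kirby-Bauer disk diffusion. ESBL status was set by cefotaxime and ceftazidime disks (30 μg) with and without clavulanic acid (10 μg).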

Klebsiella pneumoniae [11] = test: Antibacterial activity against beta-lactamase-positive ESBL-negative Klebsiella pneumoniae E473 incubated up to 7 days by agar dilution method; conditions: E473, 168 h
Acinetobacter baumannii [12] = test: Antibacterial activity against Acinetobacter baumannii A928 assessed as mutant prevention concentration after overnight incubation
Acinetobacter baumannii [13] = test: Antibacterial activity against Acinetobacter baumannii A849 assessed as mutant prevention concentration after overnight incubation
Klebsiella pneumoniae [14] = test: Antibacterial activity against beta-lactamase-positive ESBL-negative Klebsiella pneumoniae E472 incubated up to 7 days by agar dilution method; conditions: E472, 168 h
Escherichia coli [15] = test: Antibacterial activity against beta-lactamase-negative Escherichia coli E424 assessed as mutant prevention concentration after overnight incubation
Pseudomonas aeruginosa [16] = test: Antibacterial activity against Pseudomonas aeruginosa P340 assessed as mutant prevention concentration after overnight incubation
Escherichia coli [17] = test: Antibacterial activity against beta-lactamase-negative Escherichia coli E347 incubated up to 7 days by agar dilution method; conditions: E347, 168 h
Acinetobacter baumannii [18] = test: Antibacterial activity against Acinetobacter baumannii A885 assessed as mutant prevention concentration after overnight incubation
Klebsiella pneumoniae [19] = test: Antibacterial activity against beta-lactamase-positive ESBL-negative Klebsiella pneumoniae E479 incubated up to 7 days by agar dilution method; conditions: E479, 168 h
In short: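 MPC determination: overnight cultures on blood trypticase soy agar at 35°C in air were resuspended in 0.9% saline, and CFU were counted on drug-free Mueller-Hinton agar. […] Growth was retested by agar dilution to confirm mutants. MPC was the lowest concentration preventing resistant-mutant growth.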

Klebsiella pneumoniae [20] = test: Antibacterial activity against beta-lactamase-negative Klebsiella pneumoniae E357 assessed as mutant prevention concentration after overnight incubation
Acinetobacter baumannii [21] = test: Antibacterial activity against Acinetobacter baumannii A911 assessed as mutant prevention concentration after overnight incubation
Klebsiella pneumoniae [22] = test: Antibacterial activity against beta-lactamase-positive ESBL-negative Klebsiella pneumoniae E474 incubated up to 7 days by agar dilution method; conditions: E474, 168 h
Pseudomonas aeruginosa [23] = test: Antibacterial activity against Pseudomonas aeruginosa P352 assessed as mutant prevention concentration after overnight incubation
Klebsiella pneumoniae [24] = test: Antibacterial activity against beta-lactamase-negative Klebsiella pneumoniae E417 incubated up to 7 days by agar dilution method; conditions: E417, 168 h; in short: as §2
Escherichia coli [25] = test: Antibacterial activity against beta-lactamase-negative Escherichia coli E345 assessed as mutant prevention concentration after overnight incubation
Escherichia coli [26] = test: Antibacterial activity against beta-lactamase-positive ESBL-positive Escherichia coli E460 assessed as mutant prevention concentration after overnight incubation; in short: as §1
Klebsiella pneumoniae [27] = test: Antibacterial activity against beta-lactamase-negative Klebsiella pneumoniae E359 incubated up to 7 days by agar dilution method; conditions: E359, 168 h
Escherichia coli [28] = test: Antibacterial activity against beta-lactamase-positive ESBL-negative Escherichia coli E483 […] by agar dilution method
Acinetobacter baumannii [29] = test: Antibacterial activity against Acinetobacter baumannii A891 assessed as mutant prevention concentration after overnight incubation
Escherichia coli [30] = test: Antibacterial activity against beta-lactamase-negative Escherichia coli E347 assessed as mutant prevention concentration after overnight incubation
Acinetobacter baumannii [31] = test: Antibacterial activity against Acinetobacter baumannii A903 assessed as mutant prevention concentration after overnight incubation
Klebsiella pneumoniae [32] = test: Antibacterial activity against beta-lactamase-positive ESBL-negative Klebsiella pneumoniae E481 assessed as mutant prevention concentration after overnight incubation; in short: as §1
Acinetobacter baumannii [33] = test: Antibacterial activity against Acinetobacter baumannii A897 assessed as mutant prevention concentration after overnight incubation
Escherichia coli [34] = test: Antibacterial activity against beta-lactamase-positive ESBL-positive Escherichia coli E459 assessed as mutant prevention concentration after overnight incubation; in short: as §1
Escherichia coli [35] = test: Antibacterial activity against beta-lactamase-negative Escherichia coli E344 assessed as mutant prevention concentration after overnight incubation
Acinetobacter baumannii [36] = test: Antibacterial activity against Acinetobacter baumannii A931 assessed as mutant prevention concentration after overnight incubation
Pseudomonas aeruginosa [37] = test: Antibacterial activity against Pseudomonas aeruginosa P363 assessed as mutant prevention concentration after overnight incubation
Escherichia coli [38] = test: Antibacterial activity against beta-lactamase-positive ESBL-positive Escherichia coli E452 assessed as mutant prevention concentration after overnight incubation; in short: as §1
Pseudomonas aeruginosa [39] = test: Antibacterial activity against Pseudomonas aeruginosa P373 assessed as mutant prevention concentration after overnight incubation
Acinetobacter baumannii [40] = test: Antibacterial activity against Acinetobacter baumannii A896 assessed as mutant prevention concentration after overnight incubation
Escherichia coli [41] = test: Antibacterial activity against beta-lactamase-positive ESBL-positive Escherichia coli E450 incubated up to 7 days by agar dilution method; conditions: E450, 168 h; in short: as §2
Klebsiella pneumoniae [42] = test: Antibacterial activity against beta-lactamase-negative Klebsiella pneumoniae E418 incubated up to 7 days by agar dilution method; conditions: E418, 168 h
Pseudomonas aeruginosa [43] = test: Antibacterial activity against Pseudomonas aeruginosa P328 assessed as mutant prevention concentration after overnight incubation
Klebsiella pneumoniae [44] = test: Antibacterial activity against beta-lactamase-negative Klebsiella pneumoniae E358 assessed as mutant prevention concentration after overnight incubation
Klebsiella pneumoniae [45] = test: Antibacterial activity against beta-lactamase-positive ESBL-positive Klebsiella pneumoniae E475 assessed as mutant prevention concentration after overnight incubation; in short: as §1
Escherichia coli [46] = test: Antibacterial activity against beta-lactamase-positive ESBL-positive Escherichia coli E456 incubated up to 7 days by agar dilution method; conditions: E456, 168 h; in short: as §2

## C[C@@H](O)[C@H]1C(=O)N2C(C(=O)O)=C(S[C@@H]3CN[C@H](C(=O)N(C)C)C3)[C@H](C)[C@H]12 [MEROPENEM]
Pseudomonas aeruginosa [1]
  MPC: 32 µg/mL
Escherichia coli [2]
  MPC: 0.06 µg/mL
Klebsiella pneumoniae [3]
  MPC: 0.125 µg/mL
Escherichia coli [4]
  MIC: 0.03 µg/mL (≈ 0.0782 µM)
Escherichia coli [5]
  MIC: 1 µg/mL (≈ 2.61 µM)
Acinetobacter baumannii [6]
  MPC: 32 µg/mL
Pseudomonas aeruginosa [7]
  MPC: 8 µg/mL
Escherichia coli [8]
  MPC: 0.06 µg/mL
Klebsiella pneumoniae [9]
  MPC: 64 µg/mL
Escherichia coli [10]
  MIC: 0.03 µg/mL (≈ 0.0782 µM)
Klebsiella pneumoniae [11]
  MIC: 2 µg/mL (≈ 5.22 µM)
Acinetobacter baumannii [12]
  MPC: 4 µg/mL
Acinetobacter baumannii [13]
  MPC: 32 µg/mL
Klebsiella pneumoniae [14]
  MIC: 4 µg/mL (≈ 10.4 µM)
Escherichia coli [15]
  MPC: 0.06 µg/mL
Pseudomonas aeruginosa [16]
  MPC: 4 µg/mL
Escherichia coli [17]
  MIC: 0.03 µg/mL (≈ 0.0782 µM)
Acinetobacter baumannii [18]
  MPC: 8 µg/mL
Klebsiella pneumoniae [19]
  MIC: 8 µg/mL (≈ 20.9 µM)
Klebsiella pneumoniae [20]
  MPC: 0.125 µg/mL
Acinetobacter baumannii [21]
  MPC: 8 µg/mL
Klebsiella pneumoniae [22]
  MIC: 4 µg/mL (≈ 10.4 µM)
Pseudomonas aeruginosa [23]
  MPC: 8 µg/mL
Klebsiella pneumoniae [24]
  MIC: 0.06 µg/mL (≈ 0.156 µM)
Escherichia coli [25]
  MPC: 0.06 µg/mL
Escherichia coli [26]
  MPC: 0.06 µg/mL
Klebsiella pneumoniae [27]
  MIC: 0.06 µg/mL (≈ 0.156 µM)
Escherichia coli [28]
  MIC: 0.5 µg/mL (≈ 1.3 µM)
Acinetobacter baumannii [29]
  MPC: 2 µg/mL
Escherichia coli [30]
  MPC: 0.06 µg/mL
Acinetobacter baumannii [31]
  MPC: 8 µg/mL
Klebsiella pneumoniae [32]
  MPC: 16 µg/mL
Acinetobacter baumannii [33]
  MPC: 1 µg/mL
Escherichia coli [34]
  MPC: 0.125 µg/mL
Escherichia coli [35]
  MPC: 0.03 µg/mL
Acinetobacter baumannii [36]
  MPC: 4 µg/mL
Pseudomonas aeruginosa [37]
  MPC: >8 µg/mL
Escherichia coli [38]
  MPC: 0.06 µg/mL
Pseudomonas aeruginosa [39]
  MPC: >8 µg/mL
Acinetobacter baumannii [40]
  MPC: 4 µg/mL
Escherichia coli [41]
  MIC: 0.03 µg/mL (≈ 0.0782 µM)
Klebsiella pneumoniae [42]
  MIC: 0.06 µg/mL (≈ 0.156 µM)
Pseudomonas aeruginosa [43]
  MPC: 16 µg/mL
Klebsiella pneumoniae [44]
  MPC: 0.06 µg/mL
Klebsiella pneumoniae [45]
  MPC: 32 µg/mL
Escherichia coli [46]
  MIC: 0.03 µg/mL (≈ 0.0782 µM)

— ChEMBL document CHEMBL1255475, “Mutant prevention concentrations of four carbapenems against gram-negative rods” (2010)
